This is an account of results in paper PMC6585414 (Infection and Drug Resistance, 2019).

No end group written: not given here.

Data set [1] can be described thus: Serum biochemical factors after intraperitoneal injection. In kind it is in vivo, mouse. Conditions: blood 48 h after the injection, mean ± standard deviation. The method in brief:
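Mice given PBS (control) or peptide at 50 or 100 μg/mouse by single ip injection (100 μL/mouse). Blood (0.2 mL) drawn 48 h later and serum GPT, GOT, total bilirubin and uric acid quantified. Five mice per group. Data shown as mean ± SD, compared by ANOVA, p<0.05 taken as significant.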

Data set [2] relates to human embryonic kidney cells (HEK-293). In words: MTT cytotoxicity assay. In kind it is cell-based. Conditions: 1.56–50 μg/mL, 48 h, 37°C, in words (Figure 6). The method in brief: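 HEK-293 cells seeded fresh at 1×10^5 cells/well, exposed to twofold serial peptide dilutions (1.56–50 μg/mL) at 37°C in 5% CO2 for 48 h. MTT (5 mg/mL stock, 10 μL) then added for 4 h. Formazan dissolved in 100% DMSO, absorbance read at 575 nm, percentage viable cells derived. Triplicate, three independent repeats, mean ± SD.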

Regarding “FFHHIFRGAVHVGKTIHRLVTG-NH2 [I9A-piscidin-1]”, in data set [1] (50 μg/mouse ip), the “Serum level of GOT” value was 8.96±1.12 U/L, the “Serum level of GPT” value came out at 6.67±0.47 U/L, the “Serum level of TBIL” value was found to be 0.21 ± 0.06 mg/dL and the “Serum level of UA” value was 0.42 ± 0.07 mg/dL. Further, in data set [1] (100 μg/mouse ip), the “Serum level of GOT” value stood at 10.86±1.07 U/L, the “Serum level of GPT” value was 7.17±0.37 U/L, the “Serum level of TBIL” value came out at 0.51 ± 0.09 mg/dL and the “Serum level of UA” value amounted to 0.87 ± 0.09 mg/dL.

For “FFHHIFRGIVHVGKTAHRLVTG-NH2 [I16A-piscidin-1]”, in data set [1] (50 μg/mouse ip), the “Serum level of GOT” value is on record as 9.22±0.90 U/L, the “Serum level of GPT” value was 5.92±1.10 U/L, the “Serum level of TBIL” value stood at 0.20 ± 0.04 mg/dL and the “Serum level of UA” value amounted to 0.39 ± 0.12 mg/dL. Besides, in data set [1] (100 μg/mouse ip), the “Serum level of GOT” value turned out to be 11.08±0.94 U/L, the “Serum level of GPT” value is given as 7.33±1.10 U/L, the “Serum level of TBIL” value was 0.53 ± 0.08 mg/dL and the “Serum level of UA” value came to 0.77 ± 0.14 mg/dL.

Take “FFHHIFRGIVHVGKTIHRLVTG-NH2 [Piscidin-1, reference compound]”: in data set [1] (50 μg/mouse ip), the “Serum level of GOT” value stood at 9.48±1.06 U/L, the “Serum level of GPT” value turned out to be 5.83±0.52 U/L, the “Serum level of TBIL” value amounted to 0.19 ± 0.04 mg/dL and the “Serum level of UA” value was determined as 0.45 ± 0.06 mg/dL. In data set [1] (100 μg/mouse ip), the “Serum level of GOT” value amounted to 10.64±0.97 U/L, the “Serum level of GPT” value came to 4.62±0.42 U/L, the “Serum level of TBIL” value is 0.27 ± 0.07 mg/dL and the “Serum level of UA” value stood at 0.53 ± 0.08 mg/dL. Further, the “Cytotoxic activity against HEK-293” value in data set [2] was “highest cytotoxic activity”.

For “FFHHIFRGIVHVGKTKHRLVTG-NH2 [I16K-piscidin-1]”, in data set [1] (50 μg/mouse ip), the “Serum level of GOT” value amounted to 8.88±0.86 U/L, the “Serum level of GPT” value stood at 6.43±0.86 U/L, the “Serum level of TBIL” value stood at 0.20 ± 0.05 mg/dL and the “Serum level of UA” value turned out to be 0.41 ± 0.11 mg/dL. Further, the “Serum level of GOT” value in data set [1] (100 μg/mouse ip) came out at 8.53±1.15 U/L. Further, the “Cytotoxic activity against HEK-293” value in data set [2] is recorded as “lowest activity against HEK-293 cells compared to other peptides”.

In the case of “FFHHIFRGKVHVGKTIHRLVTG-NH2 [I9K-piscidin-1]”, in data set [1] (50 μg/mouse ip), the “Serum level of GOT” value stood at 9.27±0.78 U/L, the “Serum level of GPT” value is 6.26±0.22 U/L, the “Serum level of TBIL” value worked out at 0.18 ± 0.07 mg/dL and the “Serum level of UA” value is 0.43 ± 0.05 mg/dL. For the same substance, in data set [1] (100 μg/mouse ip), the “Serum level of GOT” value was determined as 10.32±0.88 U/L, the “Serum level of GPT” value was found to be 6.86±0.82 U/L, the “Serum level of TBIL” value amounted to 0.48 ± 0.10 mg/dL and the “Serum level of UA” value came to 0.81 ± 0.07 mg/dL.
